Assay results collected from several papers.
≈ marks a conversion by molar mass, not a printed value.
Effect on: microbial growth

SMILES | organism | technique | strain | MIC
CCCCCCC#Cc1cncc(-c2nnc(SCc3cc([N+](=O)[O-])cc([N+](=O)[O-])c3)n2C2CCNCC2)c1 | Enterobacter cloacae | broth dilution | DSM30054 | > 64 µg/mL
Cc1ccc(N=Nc2c(N)nn3c(-c4ccc(Cl)cc4Cl)cc(-c4ccc(OCc5ccccc5)cc4)nc23)cc1 | Enterobacter cloacae |  | ATCC23355 | 31.3 µg/mL (≈ 54 µM)
Cc1cc(Nc2nnc(-c3n[nH]c4ccc(C)cc34)s2)cc([N+](=O)[O-])c1 | Serratia marcescens |  | ATCC8100 | 198 µg/mL (≈ 540 µM)
C[C@@H](O)[C@H]1C(=O)N2C(C(=O)O)=C(S[C@@H]3CN[C@H](C(=O)N(C)C)C3)[C@H](C)[C@H]12 | Enterobacter cloacae | broth dilution | ATCC13047 | 0.125 µg/mL (≈ 0.326 µM)
Cc1ccc(N=Nc2c(N)nn3c(-c4ccc(C)cc4)cc(-c4ccc(OCc5ccccc5)cc4)nc23)cc1 | Enterobacter cloacae |  | ATCC23355 | 15.6 µg/mL (≈ 29.7 µM)
CO/N=C(\C(=O)N[C@@H]1C(=O)N2C(C(=O)O)=CCS[C@H]12)c1csc(N)n1 | Enterobacter cloacae | broth dilution | ATCC13047 | 2 µg/mL (≈ 5.22 µM)
Cc1ccc(-c2cc(-c3ccc(OCc4ccccc4)cc3)nc3c(N=Nc4ccc(F)cc4)c(N)nn23)cc1 | Enterobacter cloacae |  | ATCC23355 | 31.3 µg/mL (≈ 59.2 µM)
CNC(C)C1CCC(N)C(OC2C(N)CC(N)C(OC3OCC(C)(O)C(NC)C3O)C2O)O1 (stereo not shown) | Enterobacter cloacae | broth dilution | ATCC13047 | 4 µg/mL (≈ 8.38 µM)
CCCCCCC#Cc1cncc(-c2nnc(SCc3cc(C(F)(F)F)cc(C(F)(F)F)c3)n2CCCN)c1 | Enterobacter cloacae | broth dilution | DSM30054 | > 64 µg/mL
COc1ccc(N=Nc2c(N)nn3c(-c4ccc(C)cc4)cc(-c4ccc(OCc5ccccc5)cc4)nc23)cc1 | Enterobacter cloacae |  | ATCC23355 | 31.3 µg/mL (≈ 57.9 µM)
Cc1ccc2[nH]nc(-c3nnc(Nc4ccc(F)cc4Cl)s3)c2c1 | Serratia marcescens |  | ATCC8100 | 85.2 µg/mL (≈ 237 µM)
Nc1nn2c(-c3ccco3)cc(-c3ccc(OCc4ccccc4)cc3)nc2c1N=Nc1ccc(F)cc1 | Enterobacter cloacae |  | ATCC23355 | 15.6 µg/mL (≈ 30.9 µM)
Cc1ccc2[nH]nc(-c3nnc(Nc4ccc(C)c(C)c4)s3)c2c1 | Serratia marcescens |  | ATCC8100 | 123 µg/mL (≈ 366 µM)
CCCCCCC#Cc1cncc(-c2nnc(SCc3cc([N+](=O)[O-])cc([N+](=O)[O-])c3)n2CCOC2OC(CN)C(O)C2O)c1 (stereo not shown) | Enterobacter cloacae | broth dilution | DSM30054 | 64 µg/mL (≈ 99.7 µM)
CN(C)[C@@H]1C(O)=C(C(N)=O)C(=O)[C@@]2(O)C(O)=C3C(=O)c4c(O)cccc4[C@@](C)(O)[C@H]3C[C@@H]12 | Enterobacter cloacae | broth dilution | ATCC13047 | 2 µg/mL (≈ 4.5 µM)
Cc1ccc2[nH]nc(-c3nnc(Nc4ccc(Cl)c(Br)c4)s3)c2c1 | Serratia marcescens |  | ATCC8100 | 270 µg/mL (≈ 641 µM)
